# From PubChem BioAssay
# Only some compounds are listed: those with a hit (about 2.3% of all), similar ones and a draw of the others.
# SUMO1-SIM PPI – alters human SUMO1 binding to SIM partners; SUMO1 binding to a labelled peptide, TR-FRET, 1 h; 0.33% of 360,000 active; inhibition, % at 20 µM; in the data active = inhibition above about 37%
# Target sequence (P63165 whole entry, looked up): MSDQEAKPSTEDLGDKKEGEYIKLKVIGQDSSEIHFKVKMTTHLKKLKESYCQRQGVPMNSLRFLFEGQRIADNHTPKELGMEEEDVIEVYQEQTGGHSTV
# DNMT1 block – inhibitors of human DNMT1; P26358; DNMT1 molecular beacon, Hinp1I cleavage, fluorescence; inhibition (reported as % activation of signal), % at 10 µM; 0.83% of 360,000 active; in the data active = inhibition above about 50%
# LMPTP block – blocks human LMPTP phosphatase; 0.22% of 360,000 active; recombinant LMPTP-A, OMFP fluorogenic substrate, fluorescence intensity; P24666; AID 651560; inhibition, % at 20 µM;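 active = compounds that cut the enzyme signal by at least half of the control window in the single-dose screen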;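 also: plate controls were DMSO wells with enzyme plus substrate for no effect and substrate without enzyme for full effect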
# Target sequence (P24666 whole entry, looked up): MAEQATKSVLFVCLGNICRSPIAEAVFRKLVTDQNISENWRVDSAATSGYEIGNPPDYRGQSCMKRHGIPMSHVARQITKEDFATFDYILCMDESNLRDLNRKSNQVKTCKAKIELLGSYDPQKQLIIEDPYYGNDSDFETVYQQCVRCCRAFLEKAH
#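 Material: LMPTP-A; amount: 0.625 nM enzyme; doses: single 20 µM dose; times: reaction 50 min, room temperature, dark; technique: fluorescence intensity of OMFP turnover product; benchmarks: no-enzyme and uninhibited controls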
# NadD block – NadD (S. aureus) enzyme inhibition; 0.78% of 360,000 active; inhibition, % at 20 µM; purified NadD enzyme, colorimetric absorbance read-out; in the data active = inhibition above about 26%
# Scp1 inh – Scp-1 (human) phosphatase inhibition | Q9GZU7 | Recombinant Scp1, phosphopeptide, malachite green phosphate absorbance | inhibition, % at 20 µM | 0.88% of 340,000 active | AID 493091;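 active = inhibition above about 50% at 20 µM, limit read from the data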;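 also: plate controls were DMSO wells with enzyme for no effect and wells lacking enzyme for full effect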
# Target sequence (Q9GZU7 76-261 limits assumed): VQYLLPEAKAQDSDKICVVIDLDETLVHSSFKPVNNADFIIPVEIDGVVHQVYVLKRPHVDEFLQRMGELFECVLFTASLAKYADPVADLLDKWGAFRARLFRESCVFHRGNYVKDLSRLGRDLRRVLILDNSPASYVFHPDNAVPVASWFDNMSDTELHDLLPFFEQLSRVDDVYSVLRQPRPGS
#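 Test system: SCP-1 phosphatase catalytic domain, residues 76-261; measured by: colorimetric phosphate reagent with accelerator and stabiliser, absorbance at 630 nm; timing: enzyme reaction 45 min at room temperature, colour 5 min, stabilisation 30 min; also added: Phosphorylated 17-residue peptide substrate; compound dosing: one concentration, 20 µM, with 1.0% DMSO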
# STEP inh – inhibitors of human striatal-enriched phosphatase STEP. P54829. inhibition, % at 20 µM. recombinant STEP, OMFP fluorogenic substrate, fluorescence. 0.25% of 360,000 active;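 active = inhibition at 20 µM, scaled per plate between control wells, above about 37%, limit read from the data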;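 also: 0% = DMSO with enzyme and substrate and 100% = substrate only without enzyme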
#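 System: STEP (striatal-enriched tyrosine phosphatase) enzyme, cell-free; medium: Bis-Tris pH 6.0 buffer with DTT, detergent; dosing: 20 µM, 1% DMSO; times: reaction 20 min, ambient temperature; detection: fluorescence, 480/540 nm; read-out basis: normalized % inhibition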
# Scp1 confirm – confirmation of human Scp-1 phosphatase inhibitors | shares compounds with Scp1 inh | recombinant SCP-1 catalytic domain, phosphate release, malachite green absorbance | inhibition, % at 20 µM | 61% of 2,500 active;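 also: plate controls were DMSO with enzyme for no effect and buffer wells lacking enzyme for full effect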
# MG interference – counter-screen for Scp-1 inhibitors: colorimetric interference; apparent inhibition (interference), % at 20 µM; Colorimetric interference counterscreen, malachite green absorbance 630 nm; 2,500 tested, under 10 active; shares compounds with Scp1 inh; AID 540313;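 also: compounds added after enzyme reaction finished so only phosphate colour detection is probed; plate controls were DMSO wells with completed Scp-1 reaction for no effect and substrate wells lacking enzyme for full effect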
# Scp-1 Tm shift – validation of human Scp-1 inhibitors by thermal shift binding | shares compounds with Scp1 inh | Recombinant SCP1, Sypro Orange thermal shift Tm | thermal shift relative to vanadate control, % at 40 µM | 25% of 1,500 active | AID 540329;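 active = substances whose mean melting-temperature shift, as a percentage of the reference inhibitor's shift, reaches about 5.3%, limit read from the data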;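 also: 0% = Tm of DMSO wells and 100% = Tm with sodium orthovanadate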
# Numbers without * were called inactive; . = no result shown.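 The calls were made as follows, unless noted: active = inhibition of at least 30% at 20 µM; inactive = the rest.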
SMILES,SUMO1-SIM PPI,DNMT1 block,LMPTP block,NadD block,Scp1 inh,STEP inh,Scp1 confirm,MG interference,Scp-1 Tm shift
C=CCOc1ccc(Br)cc1/C=C1/SC(=Nc2ccc(C(=O)O)cc2)NC1=O,10.9,13.7,81.2*,27.5,85.9*,64.7*,75.2*,-13.4,5.0
COc1cc(/C=C/C(=O)O)cc(S(=O)(=O)NNC(=O)c2cc(C)oc2C)c1OC,4.1,18.4,-1.0,3.1,52.8*,-0.6,48.9*,2.8,-2.8
Cc1cccc2cc(C(c3nnnn3C(C)(C)C)N(Cc3ccco3)CC3CCCO3)c(=O)[nH]c12 (centres undefined),4.1,6.9,17.6,16.9,61.0*,2.9,52.5*,-6.5,-2.3
CCOc1ccc(Nc2ccc(N)c(S(=O)(=O)O)c2)cc1,37.3*,86.8*,74.2*,10.0,84.4*,81.2*,65.7*,-13.4,19.7*
N#Cc1c(Cl)nc(N/N=C/c2ccccc2)c(Cl)c1Cl,-0.7,1.2,-1.2,-7.0,-6.7,-3.3,.,.,.
Cc1ccc(S(=O)(=O)N2CCCCC2)cc1C(=O)Nc1cccnc1,9.9,22.2,-0.6,-8.0,52.5*,2.4,51.3*,-12.6,-12.6
CCN(CC)S(=O)(=O)c1ccc(O)c(C(=O)OCC(=O)N2CCCC2)c1,2.5,4.2,-1.1,1.3,52.7*,4.6,-7.5,-11.2,.
CC1(C(=O)NS(C)(=O)=O)CCN1C(=O)C/C=C/c1ccccc1 (centres undefined),7.8,0.4,-0.6,-2.5,.,0.8,.,.,.
COCC(=O)N/N=C/c1ccc(Sc2nc3ccccc3s2)o1,-27.5,4.7,-1.0,-3.4,-7.2,-1.9,.,.,.
CCOC(=O)c1c(-c2ccco2)csc1NC(=O)COC(=O)c1cnccn1,10.0,13.3,4.2,20.1,60.1*,1.8,29.0,-23.5,.
O=C(N/N=C/c1cccc(Br)c1)c1ccc(Br)cc1,-3.5,27.9,59.7*,-9.4,103.7*,20.8,75.8*,-12.6,-6.8
O=C(Nc1nnc(-c2ccc3c(c2)CCCC3)o1)c1c(F)cccc1F,13.1,1.4,-0.3,15.4,-4.2,2.2,.,.,.
O=C(Nc1ccc(O)c(-c2nc3ccccc3s2)c1)c1cc(=O)c2ccccc2o1,6.1,30.9,51.6*,12.9,80.0*,38.1,67.8*,-13.7,2.1
O=C(CSc1nnc(SCc2ccccc2Cl)s1)N/N=C/c1ccc(C(=O)O)cc1,-4.9,0.0,1.5,3.5,5.7,1.1,.,.,.
O=C(CCn1ccnc1)Nc1ccc2ccccc2c1,-1.9,-1.5,-0.6,-5.4,-0.7,2.1,.,.,.
Cc1cc(NC(=O)C(C)Sc2nc(-c3ccccc3)cc(=O)[nH]2)no1 (centres undefined),5.6,1.7,-1.9,-5.4,0.7,-1.8,.,.,.
CC(C)CCN1C(=O)c2ccccc2C1c1nnnn1-c1ccc2c(c1)OCCO2 (centres undefined),-3.6,.,0.0,-8.7,.,.,.,.,.
CCOC(=O)c1cn2nc(SCc3ccccc3)nc2nc1C,-1.2,-3.0,-1.2,-5.0,-7.0,-1.0,.,.,.
COc1cc(Nc2cccc[n+]2C)cc(OC)c1OC,9.8,1.8,-0.1,0.0,2.0,-2.6,.,.,.
Cc1ccc(C2NC(=S)NC3=C2C(=O)CC(C)(C)C3)cc1 (centres undefined),-2.4,-0.2,-2.4,0.5,-8.7,0.7,.,.,.
Cc1ccc(S(=O)(=O)N2CCN(C(=O)c3ccccc3)CC2)cc1,0.7,1.8,-0.6,-4.6,-9.0,1.4,.,.,.
Cc1[nH]c(=O)c(C#N)c(C)c1CCC(=O)Nc1cc(S(C)(=O)=O)ccc1Cl,-2.6,-1.3,-1.5,-9.3,58.1*,-0.7,1.7,-8.2,.
CSCC[C@H](NC(=O)c1cccc(S(=O)(=O)N2CCCCC2)c1)c1nc2ccccc2[nH]1,-1.1,2.4,-0.9,-1.4,58.7*,-0.3,2.9,-5.4,.
